This excerpt belongs to a sample that is enriched for hits.
H69AR growth 86K – growth inhibitors of human H69AR lung tumor cells; H69AR lung tumor viability, ATP luminescence, 72 h; hits give low values; viability, % at 10 µM; 6% of 85,000 active;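 active = viability at or below 40%; inactive = viability above 40%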;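 also: multidrug resistant small cell line overexpressing MRP-1 efflux transporter; 100% = mean luminescence of untreated control wells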
HUVEC prolif 384 – inhibitors of human endothelial cell proliferation; 1.1% of 86,000 active; AID 648; viability, % at 10 µM (by protocol); HUVEC proliferation, CellTiter-Glo luminescence, 72 h; hits give low values;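 active = viability at or below 30%; inactive = viability above 30%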;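 also: 100% = median luminescence of DMSO-only cell control wells on each plate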
Lung fibro prol – blocks proliferation of human lung fibroblasts; LL 47 human lung fibroblast viability, ATP luminescence; hits give low values; viability, % at 10 µM; AID 719; 1.1% of 85,000 active;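 active = viability at or below 50% in the single dose screen; inactive = viability above 50%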;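 also: compound exposure lasted 72 h before the ATP readout; 100% = median luminescence of untreated cell-only wells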
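Material: human LL 47 lung fibroblast cells; quantity: 1,150 cells/well; medium: IMEM plus 15% FBS; doses: 0.1% DMSO in all compound wells; timing: overnight attachment after seeding, then 72 h compound exposure at 37 °C; detection: CellTiter-Glo luminescence; measure: % viability of median cell-only signal; controls: cell-only wells, no compound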
HCT116 PTEN-null – suppresses growth of cells with PTEN deletion; HCT116 PTEN-null viability, CellTiter-Glo, 60 h; hits give low values; viability, % at 10 µM; 1.2% of 140,000 active; AID 827;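 active = viability at or below a set limit, 4 SD under the median of all tested compounds, cut at about 3.7% in these data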;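 also: PTEN knockout HCT116 line with beta catenin targeted HCT116 as companion control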
bCat KO growth – beta-catenin-lacking colon tumor cell growth suppression; HCT116 beta-catenin knockout viability, CellTiter-Glo, 60 h; hits give low values; AID 818; 1.5% of 140,000 active; viability, % at 10 µM;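 active = viability at or under a set limit, the compound median less 4 SD, cut at about 6% in these data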;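 also: 0% = Hyamine 1622 control at 20 µM and 100% = untreated cell control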
* hit, by the source's call; nt = not tested or not shown.

SMILES	H69AR growth 86K	HUVEC prolif 384	Lung fibro prol	HCT116 PTEN-null	bCat KO growth
COc1ccc(C(C(=O)NC2CCCCC2)N(C(=O)CCl)c2ccc(Cl)cc2)cc1 (centres undefined)	nt	nt	nt	1.8*	1.8*
CCOC(=O)c1c(CC(C)C)csc1NC(=O)COC(=O)c1cc(OC)c(OC)cc1[N+](=O)[O-]	nt	nt	nt	65	68
CC1=NN(c2ccccc2)C(=O)/C1=C/C=C/c1ccccc1	nt	nt	nt	3.2*	3.4*
O=S1(=O)C[C@H]2NC(=S)N(c3ccccc3)[C@H]2C1	nt	nt	nt	80	87
O=C(NCCN1C(=O)S/C(=C\c2cccs2)C1=O)c1ccc(=O)[nH]c1	nt	nt	nt	92	107
CCn1c(SCc2ccccc2)nnc1-c1ccc(S(=O)(=O)N2CCCCC2)cc1	26*	100	86	71	72
C/C(=N\NC(=O)c1nn(C)c(C)c1Br)c1cccc(NC(=O)c2ccoc2C)c1	nt	nt	nt	98	101
CC(C)NS(=O)(=O)c1ccc(NC(=O)NC2CCCCC2)cc1	nt	nt	nt	97	91
COc1cccc(C2=NOC(C(=O)NCc3ccccc3)C2)c1 (centres undefined)	26*	63	97	83	92
Clc1ccc(-n2ncc3c(N4CCCCCC4)ncnc32)cc1	79	87	103	98	91
Cc1ccc(NC(=S)NCC(C)C)cc1	nt	nt	nt	94	94
Cc1ccnc(N2C(=O)c3cccc4c([N+](=O)[O-])ccc(c34)C2=O)c1	nt	nt	nt	1.3*	1.2*
COc1ccc(Oc2cn[nH]c2-c2ccc(O)cc2O)cc1	92	85	96	82	86
CCc1[nH]nc2c1C(c1ccc(Br)s1)C(C#N)=C(N)O2 (centres undefined)	1.7*	69	24*	33	34
CSc1nc2ccccc2cc1/C=C(\C#N)c1ccc(Cl)c(Cl)c1	nt	nt	nt	2.4*	1.9*
Cn1cccc1C(=O)C(=O)Nc1ccccc1	nt	nt	nt	88	85
O=C(NCc1ccco1)c1cc2cc3ccc(Cl)cc3nc2o1	9.5*	69	53	18	9
CN(C)c1ccc(NC(=O)Nc2ccc3snnc3c2)cc1	79	93	103	104	99
COc1ccc2c(c1)C(SCC(=O)NCCc1ccc(Cl)cc1)CC(C)(C)O2 (centres undefined)	nt	nt	nt	84	94
CCOc1cc2c3c(c1)C1(C(=O)N3C(C)(C)C=C2C)C(C#N)=C(N)Oc2cc(O)ccc21 (centres undefined)	33*	46	83	41	49
O=C(COc1nc2ccccc2nc1N1CCOCC1)N1CCc2ccccc21	36*	76	40*	54	37
O=C(COC(=O)CNS(=O)(=O)c1ccc(F)c(F)c1F)Nc1ccc(OC(F)F)cc1	nt	nt	nt	101	90
O=C(c1ccc(S(=O)(=O)c2ccccc2Cl)c([N+](=O)[O-])c1)N1CCN(Cc2ccccc2)CC1	nt	nt	nt	9	4.9*
CC(C)NC(=O)c1c2c(nc3ccccc13)CCCC2	33*	88	100	96	96
COc1ccccc1NS(=O)(=O)c1cc(NC(=O)CNC(=O)c2ccc(C)s2)ccc1Cl	nt	nt	nt	99	95
SMILES	H69AR growth 86K	HUVEC prolif 384	Lung fibro prol	HCT116 PTEN-null	bCat KO growth
Cc1cc(C)n(-c2nc3ccccc3nc2N2CCC(C)CC2)n1	90	120	94	72	68
CCOC(=O)NC1(Nc2ccc(Cl)cn2)Oc2ccccc2O1	28*	79	96	87	88
Nc1c(-c2ccccc2)c(CSc2nc3ccccc3[nH]2)nn1-c1ccc(C(=O)O)cc1	nt	nt	nt	96	91
O=C/C(=C\Nc1ccc(Cl)cn1)c1nc2cc(Cl)ccc2o1	38*	35	89	56	68
O=C(c1ccc(S(=O)(=O)N2CCC(c3nc4ccccc4[nH]3)CC2)cc1)N1CCOCC1	95	91	96	106	97
Fc1ccc2c(Cl)c(-c3nnc(-c4cccs4)o3)sc2c1	12*	51	24*	68	95
COC(=O)c1cc(=O)n(Cc2cccs2)c(=NCc2cccs2)s1	nt	nt	nt	86	92
c1ccc(-c2nc(Sc3ncnc4c3cnn4-c3ccccc3)n[nH]2)cc1	27*	92	104	96	89
O=C(NC(c1ccc(Cl)cc1)c1c(O)ccc2ccccc12)c1ccccc1 (centres undefined)	nt	nt	nt	0.6*	1.1*
Cn1c(=NC(=O)CCl)sc2ccccc21	1.4*	76	2.4*	5	5.1*
COc1ccc(S(=O)(=O)n2nc(OC(=O)c3c(-c4ccccc4Cl)noc3C)cc2N)cc1	28*	83	110	94	97
N=c1n(CC(=O)c2ccc([N+](=O)[O-])cc2)c2ccccc2n1Cc1ccc(Cl)cc1	nt	nt	nt	1.6*	1.3*
O=C(CC1c2ccccc2Oc2ccccc21)Nc1ccccc1C(F)(F)F	nt	nt	nt	87	84
Cn1c(=O)c2c(SCc3cccc(C(F)(F)F)c3)nc(-c3ccco3)nc2n(C)c1=O	101	20*	48*	14	20
O=C1NN(c2ccccc2)C(=O)/C1=C\c1cccc(OC(=O)c2cccs2)c1	3.8*	46	96	89	93
Cc1nn(-c2ccccc2)c(Cl)c1C(=O)N1CCN(c2ncnc3c2cnn3-c2ccccc2)CC1	34*	2.7*	55	7	6.0*
Fc1ccccc1-c1nc(NCCCN2CCOCC2)c2ccccc2n1	50	86	105	84	79
CC1(C)COC(c2ccc(F)c([N+](=O)[O-])c2)=N1	nt	nt	nt	74	56
Cc1cc(/C=C(\C#N)C(=O)OCC(=O)Nc2ccc(OC(F)F)cc2)c(C)n1CC(C)C	nt	nt	nt	86	87
CCc1nc(N)c(C#N)c(-c2ccc(F)cc2)c1C	92	100	105	89	95
CCCCCc1c(C)nc(Nc2nc(C)c3cc(OC)ccc3n2)[nH]c1=O	70	78	96	64	57
O=C(CSc1ccccc1C(=O)NCc1ccccc1)NC12CC3CC(CC(C3)C1)C2	nt	nt	nt	67	84
Cc1cc(Oc2nc3c(C)cccn3c(=O)c2/C=C(\C#N)S(=O)(=O)c2ccccc2)ccc1Cl	nt	nt	nt	2.3*	1.6*
Cc1nn(-c2ccccc2)c2c1C1(C(=O)N3c4c(cccc41)C(C)CC3(C)C)C(C#N)=C(N)O2 (centres undefined)	39*	77	100	77	81
CN1CCN(c2ccc(Cl)cc2NC(=O)C2COc3ccccc3O2)CC1 (centres undefined)	30*	71	82	78	72
SMILES	H69AR growth 86K	HUVEC prolif 384	Lung fibro prol	HCT116 PTEN-null	bCat KO growth
NC1=NC2(CCC(c3ccccc3)CC2)n2c(nc3ccccc32)N1 (centres undefined)	8.7*	62	87	7	12
CS(=O)(=O)N1CCN(c2ccc(NC(=O)C(c3ccccc3)c3ccccc3)cc2)CC1	87	95	94	84	93
O=C(Nc1ccc2oc(Cc3ccc(Cl)cc3)nc2c1)c1cccnc1	36*	80	92	59	56
COc1ccc(N(C)C2=NS(=O)(=O)c3ccccc32)cc1	17*	59	66	24	23
CCCCCOC(=O)Cn1c(=O)c2c(nc(N3CCOCC3)n2C)n(C)c1=O	35*	94	96	84	87
CCOc1cc(C)c(-c2onc(C(F)(F)F)c2-c2csc(C)n2)c(O)c1	3.9*	39	88	58	79
